The source of these data is ChEMBL document CHEMBL3994609, “Model-Based Discovery of Synthetic Agonists for the Zn2+-Sensing G-Protein-Coupled Receptor 39 (GPR39) Reveals Novel Biological Functions” (J Med Chem, 2017).

Usually EC50 stands for the concentration giving half of the maximal effect. As usually defined, the inhibition is how much of the control response was suppressed.

Molecules are shown by their SMILES. The source made the active and inactive calls. The calls are words filed in the database; no cut-off is given here.

Test [1] has as its target T1, G-protein coupled receptor 39 (Homo sapiens, UniProt O43194).
T1 sequence (O43194 whole entry): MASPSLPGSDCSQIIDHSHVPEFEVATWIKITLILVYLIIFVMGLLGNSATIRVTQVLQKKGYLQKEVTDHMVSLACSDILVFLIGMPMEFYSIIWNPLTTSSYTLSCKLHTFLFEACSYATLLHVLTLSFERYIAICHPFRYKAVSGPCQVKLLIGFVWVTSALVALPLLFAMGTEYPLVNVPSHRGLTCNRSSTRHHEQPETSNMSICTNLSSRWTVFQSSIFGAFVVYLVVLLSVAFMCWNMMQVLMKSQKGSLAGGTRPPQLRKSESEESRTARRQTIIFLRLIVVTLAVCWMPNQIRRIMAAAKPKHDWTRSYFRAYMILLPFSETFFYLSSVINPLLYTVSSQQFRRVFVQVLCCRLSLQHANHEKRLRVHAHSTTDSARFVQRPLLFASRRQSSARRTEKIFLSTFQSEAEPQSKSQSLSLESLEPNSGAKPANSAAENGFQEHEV
Briefly: (§1) Agonist activity at human GPR39 expressed in HEK293 cells co-expressing Galphaq assessed as myo-[2-3H]inositol phosphate accumulation measured after 75 mins by scintillation proximity assay. Format: functional, cell-based.

The target in test [2] is T2, G-protein coupled receptor 39 (Homo sapiens) (UniProt O43194).
T2 sequence (whole entry): T1 sequence (O43194 whole entry)
Briefly: (§2) Agonist activity at human GPR39 expressed in HEK293 cells co-expressing Galphaq assessed as myo-[2-3H]inositol phosphate accumulation in presence of 10 uM Zn2+ measured after 75 mins by scintillation proximity assay. It is filed as functional, cell-based. (In general: Scintillation proximity formats need no separation of bound from free tracer.)

For test [3], the target named is T2, G-protein coupled receptor 39 (Homo sapiens). Briefly: Agonist activity at human GPR39 expressed in HEK293 cells co-expressing Galphaq assessed as myo-[2-3H]inositol phosphate accumulation in presence of 10 uM Zn2+ measured after 75 mins by scintillation proximity assay relative to zinc. It is filed as functional, cell-based.
The target is the same in test [4]. Described as §1. It is filed as functional, cell-based.
Test [5] has the same target. Briefly: Agonist activity at human GPR39 expressed in HEK293 cells co-expressing Galphaq assessed as myo-[2-3H]inositol phosphate accumulation in presence of 100 nM Zn2+ measured after 75 mins by scintillation proximity assay. Format: functional, cell-based.
For test [6], the target named is T1, G-protein coupled receptor 39. Described as §2. Format: functional, cell-based.
Test [7] concerns the target T2, G-protein coupled receptor 39 (Homo sapiens). Briefly: Agonist activity at human GPR39 expressed in HEK293 cells co-expressing Galphaq assessed as myo-[2-3H]inositol phosphate accumulation in presence of 1 uM Zn2+ measured after 75 mins by scintillation proximity assay. It is filed as functional, cell-based.
In test [8] the target is T3, G-protein coupled receptor 39 (Mus musculus, UniProt Q5U431).
T3 sequence (Q5U431 whole entry): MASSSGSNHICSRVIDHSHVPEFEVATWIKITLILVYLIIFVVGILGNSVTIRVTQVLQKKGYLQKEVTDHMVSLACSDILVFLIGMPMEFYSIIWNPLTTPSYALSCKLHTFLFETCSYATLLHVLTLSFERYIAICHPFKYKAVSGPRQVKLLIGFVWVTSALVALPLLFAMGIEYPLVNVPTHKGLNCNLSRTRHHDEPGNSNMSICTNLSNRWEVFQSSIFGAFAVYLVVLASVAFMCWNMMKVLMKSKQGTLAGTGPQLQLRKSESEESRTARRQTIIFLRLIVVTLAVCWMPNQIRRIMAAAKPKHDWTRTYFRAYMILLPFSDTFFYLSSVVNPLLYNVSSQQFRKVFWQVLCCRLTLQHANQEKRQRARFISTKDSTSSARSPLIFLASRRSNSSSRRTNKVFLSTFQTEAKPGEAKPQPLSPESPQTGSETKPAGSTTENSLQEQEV
Briefly: Agonist activity at mouse GPR39 expressed in HEK293 cells co-expressing Galphaq assessed as myo-[2-3H]inositol phosphate accumulation in presence of 10 uM Zn2+ measured after 75 mins by scintillation proximity assay. It is filed as functional, cell-based.

Test [9] addresses T2, G-protein coupled receptor 39 (Homo sapiens). Briefly: Agonist activity at GPR39 (unknown origin) expressed in COS7 cells co-expressing Galphas assessed as increase in intracellular cAMP level measured after 30 mins by chemiluminescence assay. It is filed as functional, cell-based.
For test [10] the target is unchanged. Briefly: (§3) Agonist activity at GPR39 (unknown origin) expressed in COS7 cells co-expressing Galphas assessed as increase in intracellular cAMP level in presence of 3 uM Zn2+ measured after 30 mins by chemiluminescence assay. It is filed as functional, cell-based.
For test [11], the target named is T1, G-protein coupled receptor 39. The test is described as §3. Format: functional, cell-based.
The target in test [12] is Growth hormone secretagogue receptor type 1 (Homo sapiens) (UniProt Q92847). Briefly: Agonist activity at human ghrelin receptor ([…]) assessed as myo-[2-3H]inositol phosphate accumulation measured after 75 mins by scintillation proximity assay. Format: functional.
Growth hormone secretagogue receptor type 1 (Homo sapiens), sequence (Q92847 whole entry): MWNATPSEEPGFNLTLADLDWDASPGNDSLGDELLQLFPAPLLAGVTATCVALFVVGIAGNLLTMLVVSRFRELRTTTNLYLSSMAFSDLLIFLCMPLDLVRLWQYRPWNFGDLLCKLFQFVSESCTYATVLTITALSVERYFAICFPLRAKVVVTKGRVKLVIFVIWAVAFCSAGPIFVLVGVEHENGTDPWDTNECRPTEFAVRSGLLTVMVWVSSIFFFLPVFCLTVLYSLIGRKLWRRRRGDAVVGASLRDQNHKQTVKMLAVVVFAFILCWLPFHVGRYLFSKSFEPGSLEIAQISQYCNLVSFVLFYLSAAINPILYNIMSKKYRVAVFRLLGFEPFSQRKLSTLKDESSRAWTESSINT
In test [13] the target is Motilin receptor (Homo sapiens) (UniProt O43193). Briefly: Agonist activity at human motilin receptor (412 residues) assessed as myo-[2-3H]inositol phosphate accumulation measured after 75 mins by scintillation proximity assay. It is filed as functional.
Motilin receptor (Homo sapiens), sequence (O43193 whole entry): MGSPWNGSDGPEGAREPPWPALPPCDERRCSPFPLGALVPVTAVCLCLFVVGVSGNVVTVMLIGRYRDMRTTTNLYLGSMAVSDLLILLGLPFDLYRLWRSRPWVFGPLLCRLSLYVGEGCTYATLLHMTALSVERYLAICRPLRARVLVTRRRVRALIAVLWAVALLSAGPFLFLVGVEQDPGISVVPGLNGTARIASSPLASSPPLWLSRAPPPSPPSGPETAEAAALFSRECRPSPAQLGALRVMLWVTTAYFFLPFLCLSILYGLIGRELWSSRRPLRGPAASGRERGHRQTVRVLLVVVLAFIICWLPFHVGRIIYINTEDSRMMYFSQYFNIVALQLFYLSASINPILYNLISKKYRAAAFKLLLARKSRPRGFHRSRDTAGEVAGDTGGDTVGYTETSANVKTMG
Test [14] deals with Neuromedin-U receptor 2 (Homo sapiens) (UniProt Q9GZQ4). Briefly: Agonist activity at human NMU2 receptor assessed as myo-[2-3H]inositol phosphate accumulation measured after 75 mins by scintillation proximity assay. Format: functional.
Neuromedin-U receptor 2 (Homo sapiens), sequence (Q9GZQ4 whole entry): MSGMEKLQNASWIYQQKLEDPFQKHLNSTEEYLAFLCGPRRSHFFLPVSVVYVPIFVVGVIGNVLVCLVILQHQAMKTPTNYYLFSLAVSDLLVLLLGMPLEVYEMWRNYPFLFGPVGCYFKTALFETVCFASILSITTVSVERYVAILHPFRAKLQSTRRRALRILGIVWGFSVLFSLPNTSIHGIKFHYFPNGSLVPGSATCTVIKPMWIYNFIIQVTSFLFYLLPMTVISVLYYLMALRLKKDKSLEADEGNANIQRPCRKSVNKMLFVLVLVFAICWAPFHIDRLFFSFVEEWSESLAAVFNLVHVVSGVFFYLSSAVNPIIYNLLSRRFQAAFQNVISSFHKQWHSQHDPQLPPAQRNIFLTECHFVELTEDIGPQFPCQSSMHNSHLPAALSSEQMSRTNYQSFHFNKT
The target of test [15] is T4, C-C chemokine receptor type 1 (Homo sapiens) (UniProt P32246).
T4 sequence (whole entry): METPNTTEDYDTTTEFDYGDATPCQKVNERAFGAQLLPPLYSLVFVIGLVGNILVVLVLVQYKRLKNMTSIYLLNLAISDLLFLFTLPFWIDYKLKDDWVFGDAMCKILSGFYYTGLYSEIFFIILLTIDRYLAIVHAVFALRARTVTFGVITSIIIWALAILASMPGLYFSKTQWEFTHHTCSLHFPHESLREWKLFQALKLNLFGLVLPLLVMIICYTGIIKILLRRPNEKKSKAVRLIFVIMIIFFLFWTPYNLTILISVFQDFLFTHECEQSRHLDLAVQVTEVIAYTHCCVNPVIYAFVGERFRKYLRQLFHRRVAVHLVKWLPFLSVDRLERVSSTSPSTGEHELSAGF
Briefly: Agonist activity at full length human CCR1 assessed as myo-[2-3H]inositol phosphate accumulation measured after 75 mins by scintillation proximity assay. Format: functional.

In test [16] the target is C-C chemokine receptor type 5 (Macaca mulatta) (UniProt P61813). Briefly: Agonist activity at full length rhesus monkey CCR5 assessed as myo-[2-3H]inositol phosphate accumulation measured after 75 mins by scintillation proximity assay. It is filed as functional.
The target in test [17] is Growth hormone secretagogue receptor type 1 (Homo sapiens) (UniProt Q92847). Briefly: Agonist activity at human ghrelin receptor ([…]) assessed as myo-[2-3H]inositol phosphate accumulation in presence of 10 uM Zn2+ measured after 75 mins by scintillation proximity assay. It is filed as functional.
The target in test [18] is Motilin receptor (Homo sapiens) (UniProt O43193). Briefly: Agonist activity at human motilin receptor (412 residues) assessed as myo-[2-3H]inositol phosphate accumulation in presence of 10 uM Zn2+ measured after 75 mins by scintillation proximity assay. It is filed as functional.
Test [19] deals with Neuromedin-U receptor 2 (Homo sapiens) (UniProt Q9GZQ4). Briefly: Agonist activity at human NMU2 receptor assessed as myo-[2-3H]inositol phosphate accumulation in presence of 10 uM Zn2+ measured after 75 mins by scintillation proximity assay. It is filed as functional.
The target in test [20] is T4, C-C chemokine receptor type 1 (Homo sapiens). Briefly: Agonist activity at full length human CCR1 assessed as myo-[2-3H]inositol phosphate accumulation in presence of 10 uM Zn2+ measured after 75 mins by scintillation proximity assay. It is filed as functional.
Test [21] has as its target C-C chemokine receptor type 5 (Macaca mulatta) (UniProt P61813). Briefly: Agonist activity at full length monkey CCR5 assessed as myo-[2-3H]inositol phosphate accumulation in presence of 10 uM Zn2+ measured after 75 mins by scintillation proximity assay. Format: functional.
Test [22] deals with T5, G-protein coupled receptor 39 (Mus musculus) (UniProt Q5U431).
T5 sequence (whole entry): T3 sequence (Q5U431 whole entry)
Briefly: Agonist activity at GPR39 in primary gastric mucosal cells isolated from C57BL/6 mouse assessed as inhibition of isoproterenol-induced ghrelin secretion at 1 uM in presence of 10 uM of Zn2+ and somatostatin receptor antagonist BIM-23627 measured after 4 hrs by ELISA. The gist of the method:
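Primary gastric mucosal cell cultures from mice, incubated the day after preparation with ligands at 1 μM with 10 μM Zn2+ (with or without a somatostatin receptor antagonist) in triplicate for 4 h. Acyl-ghrelin in supernatant measured by ELISA, expressed as percent of medium-alone cells; n=5–7; unpaired t-test with Welch's correction versus vehicle.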
On the technique in general: In an ELISA, binding on a coated surface is turned into a signal by an enzyme label.

A short description of test [23]: Increase in CGRP-induced somatostatin release in primary gastric mucosal cells isolated from GPR39 deficient C57BL/6 mouse at 1 uM in presence of 10 uM of Zn2+ measured after 4 hrs by radioimmunoassay relative to control. It is filed as functional, Primary gastric mucosal cell. The note with it: in the assay text read “C57BL/6 mouse” for “GPR39 deficient C57BL/6 mouse”.

Test [24] deals with Primary gastric mucosal cell. Briefly: Induction of CGRP-induced somatostatin release in primary gastric mucosal cells isolated from GPR39 deficient C57BL/6 mouse at 1 uM in presence of 10 uM of Zn2+ measured after 4 hrs by radioimmunoassay. It is filed as functional, cell-based. The gist of the method:
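Primary gastric mucosal cells from GPR39-KO mice, day after preparation, exposed to ligands (1 μM, 10 μM Zn2+) in triplicate for 4 h; supernatant somatostatin measured by in-house RIA and expressed as percent of medium-alone secretion; 10 nM CGRP used as a comparator stimulus; n=2.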

In test [25] the target is T5, G-protein coupled receptor 39 (Mus musculus). Briefly: Agonist activity at GPR39 in primary gastric mucosal cells isolated from C57BL/6 mouse assessed as myo-[2-3H]inositol phosphate accumulation in presence of 10 uM Zn2+ measured after 75 mins by scintillation proximity assay. Format: functional. The gist of the method:
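Primary murine gastric mucosal cell cultures stimulated with ligand plus 10 μM Zn2+; inositol phosphate turnover read out as for the transfected-cell IP accumulation assay.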

For test [26] the target is unchanged. Briefly: Agonist activity at GPR39 in primary gastric mucosal cells isolated from C57BL/6 mouse assessed as inhibition of basal ghrelin secretion at 1 uM in presence of 10 uM of Zn2+ measured after 4 hrs by ELISA relative to basal level.

With `Cc1cc(C)nc(-n2nc(C)c3c2NC(=O)CC3c2ccc(COc3cccc(Cl)c3)cc2)n1` (centres undefined), the concentration for a half-maximal effect (EC50) in test [1] is 3000 nM. For the same compound, in [2], the result was Active. Also, the fold change (FC) in test [3] is 2.

As for `O=C1/C(=C/NCCCO)C(c2ccccc2)=NN1c1nc2ccccc2s1`, the outcome in [4] and in [5] was inactive. Besides, the EC50 in test [6] was 200 nM. Further, the fold change (FC) in test [3] is 2. Besides, the Activity entry in test [7] is “Dose-dependent effect”.

`Cc1nn(-c2ncnc3nc[nH]c23)c2c1C(OCc1cc(F)cc3c1OCOC3)CC(=O)N2` (centres undefined): the EC50 in test [1] came to 30 nM; in test [6], 1.5 nM; in test [8] it was 2.6 nM; in test [11], 12 nM. The result in [9], in test [12], in test [13], in [14], in [15] and in test [16] was inactive. In addition, the result in test [17], in test [18], in test [19], in test [20], in [21] and in [24] was inactive. Also, the Activity entry in [10] was “Dose-dependent effect”; in [23] it was 82%; in test [25] it was “Dose-dependent effect”. Also, the inhibition result in test [22] was “inactive”. For the same compound, the inhibition in test [26] is 61%.
